This note sets out measurements from ChEMBL document CHEMBL2429814 (J Med Chem, 2013).

The target in data set [1] is Metabotropic glutamate receptor 5 (Rattus norvegicus) (UniProt P31424). As to the kind of experiment: Positive allosteric modulation of rat mGluR5 stably expressed in HEK293 cells assessed as increase in intracellular calcium level by Fluo-4AM dye-based fluorescence assay relative to glutamate. It counts as functional, cell-based. For orientation: Calcium flux is commonly read through the fluorescence of an indicator in the cells.
Chain of Metabotropic glutamate receptor 5 (Rattus norvegicus) (P31424 21-1203 limits assumed): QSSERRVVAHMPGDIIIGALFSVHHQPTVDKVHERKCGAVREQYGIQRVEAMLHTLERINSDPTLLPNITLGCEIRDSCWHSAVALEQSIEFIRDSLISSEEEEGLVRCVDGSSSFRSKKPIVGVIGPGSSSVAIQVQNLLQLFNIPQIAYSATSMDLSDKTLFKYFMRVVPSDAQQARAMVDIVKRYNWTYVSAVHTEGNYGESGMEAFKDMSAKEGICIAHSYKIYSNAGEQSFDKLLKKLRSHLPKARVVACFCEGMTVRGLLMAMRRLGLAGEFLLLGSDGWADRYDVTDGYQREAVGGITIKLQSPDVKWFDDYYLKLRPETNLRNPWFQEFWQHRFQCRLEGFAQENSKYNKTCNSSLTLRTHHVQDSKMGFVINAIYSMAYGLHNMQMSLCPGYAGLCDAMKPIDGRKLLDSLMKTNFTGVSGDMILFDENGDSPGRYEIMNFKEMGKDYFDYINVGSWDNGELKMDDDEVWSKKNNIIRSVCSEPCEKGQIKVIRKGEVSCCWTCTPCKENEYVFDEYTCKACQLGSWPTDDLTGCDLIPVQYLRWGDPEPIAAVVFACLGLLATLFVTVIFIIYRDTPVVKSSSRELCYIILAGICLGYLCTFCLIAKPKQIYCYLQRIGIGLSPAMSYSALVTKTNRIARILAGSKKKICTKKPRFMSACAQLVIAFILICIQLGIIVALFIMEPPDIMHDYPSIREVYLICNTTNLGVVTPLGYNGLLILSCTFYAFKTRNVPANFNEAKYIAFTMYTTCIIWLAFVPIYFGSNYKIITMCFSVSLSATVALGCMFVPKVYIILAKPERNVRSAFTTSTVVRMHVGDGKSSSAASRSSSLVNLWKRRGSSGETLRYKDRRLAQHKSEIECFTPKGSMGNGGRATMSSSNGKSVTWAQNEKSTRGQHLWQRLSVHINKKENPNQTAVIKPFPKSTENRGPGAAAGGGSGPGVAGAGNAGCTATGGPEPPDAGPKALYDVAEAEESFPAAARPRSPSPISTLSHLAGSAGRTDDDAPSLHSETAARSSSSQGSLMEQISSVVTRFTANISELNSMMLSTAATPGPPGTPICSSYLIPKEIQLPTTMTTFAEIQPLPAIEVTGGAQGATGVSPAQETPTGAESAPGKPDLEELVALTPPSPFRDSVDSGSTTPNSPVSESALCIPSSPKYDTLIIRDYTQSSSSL

For data set [2] the target is unchanged. Kind of data set: Potentiation of rat mGluR5 receptor stably expressed in HEK293 cells assessed as fold shift in glutamate concentration response curve at 10 uM relative to control. It counts as cell-based. Put shortly:
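HEK293 cells stably expressing rat mGlu5 were loaded with Fluo-4AM. Compound at 10 µM, or vehicle, was added, and a glutamate concentration-response curve followed 140 s later. The fold leftward shift of the glutamate curve was read from calcium fluorescence. Values are means of three independent experiments in triplicate.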

The target in data set [3] is T1, Metabotropic glutamate receptor 5 (Rattus norvegicus, UniProt P31424). Kind of data set: Positive allosteric modulation of rat mGluR5 stably expressed in HEK293 cells assessed as increase in intracellular calcium level by Fluo-4AM dye-based fluorescence assay. It counts as functional, cell-based. The note with it: read-out: EC50. An outline of the steps:
(§1)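 HEK293 cells stably expressing rat mGlu5 (low receptor density line), 15,000 cells/well, grown overnight at 37°C/5% CO2. Loaded with Fluo-4AM for 50 min at 37°C in HBSS with 20 mM HEPES, 2.5 mM probenecid, pH 7.4. Triple add: compound, then EC20 glutamate 140 s later, then EC80 glutamate 60 s later. Calcium fluorescence read over time. Values are means of ≥3 independent experiments run in duplicate or triplicate.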

The target in data set [4] is T1, Metabotropic glutamate receptor 5. Kind of data set: Positive allosteric modulation of rat mGluR5.
In data set [5] the target is Metabotropic glutamate receptor 5 (Homo sapiens, UniProt P41594). As to the kind of experiment: Positive allosteric modulation of mGluR5 (unknown origin) at 10 uM relative to glutamate. An outline of the steps:
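HEK293 cells stably expressing rat mGlu5 (low receptor expression line) were plated overnight at 37°C/5% CO2 and loaded with Fluo-4AM for 50 min at 37°C in HBSS with 20 mM HEPES and 2.5 mM probenecid, pH 7.4. PAM (10 µM) or vehicle was added, then a glutamate concentration-response curve 140 s later. Read-out was calcium fluorescence, reported as glutamate fold-shift, three independent runs in triplicate.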

Data set [6] in a line: Plasma protein binding in rat. It counts as ADME, cell-free. Put shortly: (§2)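 Fraction unbound measured by equilibrium dialysis in human or rat plasma.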
In data set [7] the target is T1, Metabotropic glutamate receptor 5. As to the kind of experiment: Agonist activity at rat mGluR5 stably expressed in HEK293 cells assessed as increase in intracellular calcium level by Fluo-4AM dye-based fluorescence assay relative to glutamate. It counts as cell-based. Particulars: read-out: Efficacy; call rule not given here. Put shortly: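 HEK293 cells stably expressing rat mGlu5 (low receptor density), 15,000 cells/well, grown overnight, then loaded with Fluo-4AM for 50 min at 37°C in HBSS/20 mM HEPES/2.5 mM probenecid, pH 7.4. Triple-add protocol: compound, then glutamate EC20 140 s later, then EC80 60 s later. Fluorescence read over time. At least three independent runs in duplicate or triplicate; response given as % of glutamate maximum.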

Data set [8] is described as follows: Agonist activity at rat mGluR5 T780A mutant stably expressed in HEK293 cells assessed as increase in intracellular calcium level at 1 to 100 uM by Fluo-4AM dye-based fluorescence assay. It counts as cell-based. The note with it: hek293, 100 µM.
Data set [9] is described as follows: Plasma protein binding in human. It counts as ADME, cell-free. Put shortly:
as §2

For data set [10], the target named is T1, Metabotropic glutamate receptor 5. Kind of data set: Agonist activity at rat mGluR5 stably expressed in HEK293 cells assessed as increase in intracellular calcium level by Fluo-4AM dye-based fluorescence assay. It counts as cell-based. The note with it: read-out: EC50. An outline of the steps:
as §1

T1 sequence (P31424 whole entry): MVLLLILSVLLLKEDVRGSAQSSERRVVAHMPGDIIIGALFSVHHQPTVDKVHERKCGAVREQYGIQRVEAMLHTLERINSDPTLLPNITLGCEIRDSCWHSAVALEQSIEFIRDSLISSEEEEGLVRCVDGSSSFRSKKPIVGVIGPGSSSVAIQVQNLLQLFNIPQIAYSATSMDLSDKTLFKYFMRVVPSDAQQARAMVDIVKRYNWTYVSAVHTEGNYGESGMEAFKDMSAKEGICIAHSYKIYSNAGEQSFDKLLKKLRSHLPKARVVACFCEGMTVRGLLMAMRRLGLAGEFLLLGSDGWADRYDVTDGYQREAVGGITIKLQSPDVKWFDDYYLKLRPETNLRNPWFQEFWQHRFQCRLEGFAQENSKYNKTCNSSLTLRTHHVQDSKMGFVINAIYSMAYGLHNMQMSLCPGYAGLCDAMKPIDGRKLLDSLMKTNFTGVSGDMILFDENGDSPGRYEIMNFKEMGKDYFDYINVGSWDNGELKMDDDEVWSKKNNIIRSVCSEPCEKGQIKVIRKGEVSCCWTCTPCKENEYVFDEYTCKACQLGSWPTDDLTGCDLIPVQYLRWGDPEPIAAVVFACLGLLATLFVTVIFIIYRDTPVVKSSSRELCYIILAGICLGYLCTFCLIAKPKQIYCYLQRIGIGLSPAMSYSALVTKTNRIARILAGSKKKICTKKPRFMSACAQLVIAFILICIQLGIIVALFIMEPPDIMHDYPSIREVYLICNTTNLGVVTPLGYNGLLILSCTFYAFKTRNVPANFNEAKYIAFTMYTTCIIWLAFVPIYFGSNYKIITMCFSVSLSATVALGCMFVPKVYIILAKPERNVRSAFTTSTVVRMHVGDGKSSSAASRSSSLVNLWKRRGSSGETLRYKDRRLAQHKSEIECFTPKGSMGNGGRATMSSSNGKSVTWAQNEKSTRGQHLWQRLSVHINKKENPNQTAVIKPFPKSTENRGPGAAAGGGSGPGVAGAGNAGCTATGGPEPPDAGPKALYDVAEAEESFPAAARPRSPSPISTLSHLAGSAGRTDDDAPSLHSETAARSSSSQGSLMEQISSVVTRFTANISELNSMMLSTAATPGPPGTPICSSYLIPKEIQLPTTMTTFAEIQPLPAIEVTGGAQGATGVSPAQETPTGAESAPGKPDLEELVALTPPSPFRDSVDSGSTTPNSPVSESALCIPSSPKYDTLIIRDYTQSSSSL
Chain of Metabotropic glutamate receptor 5 (Homo sapiens, UniProt P41594) (P41594 21-1212 limits assumed): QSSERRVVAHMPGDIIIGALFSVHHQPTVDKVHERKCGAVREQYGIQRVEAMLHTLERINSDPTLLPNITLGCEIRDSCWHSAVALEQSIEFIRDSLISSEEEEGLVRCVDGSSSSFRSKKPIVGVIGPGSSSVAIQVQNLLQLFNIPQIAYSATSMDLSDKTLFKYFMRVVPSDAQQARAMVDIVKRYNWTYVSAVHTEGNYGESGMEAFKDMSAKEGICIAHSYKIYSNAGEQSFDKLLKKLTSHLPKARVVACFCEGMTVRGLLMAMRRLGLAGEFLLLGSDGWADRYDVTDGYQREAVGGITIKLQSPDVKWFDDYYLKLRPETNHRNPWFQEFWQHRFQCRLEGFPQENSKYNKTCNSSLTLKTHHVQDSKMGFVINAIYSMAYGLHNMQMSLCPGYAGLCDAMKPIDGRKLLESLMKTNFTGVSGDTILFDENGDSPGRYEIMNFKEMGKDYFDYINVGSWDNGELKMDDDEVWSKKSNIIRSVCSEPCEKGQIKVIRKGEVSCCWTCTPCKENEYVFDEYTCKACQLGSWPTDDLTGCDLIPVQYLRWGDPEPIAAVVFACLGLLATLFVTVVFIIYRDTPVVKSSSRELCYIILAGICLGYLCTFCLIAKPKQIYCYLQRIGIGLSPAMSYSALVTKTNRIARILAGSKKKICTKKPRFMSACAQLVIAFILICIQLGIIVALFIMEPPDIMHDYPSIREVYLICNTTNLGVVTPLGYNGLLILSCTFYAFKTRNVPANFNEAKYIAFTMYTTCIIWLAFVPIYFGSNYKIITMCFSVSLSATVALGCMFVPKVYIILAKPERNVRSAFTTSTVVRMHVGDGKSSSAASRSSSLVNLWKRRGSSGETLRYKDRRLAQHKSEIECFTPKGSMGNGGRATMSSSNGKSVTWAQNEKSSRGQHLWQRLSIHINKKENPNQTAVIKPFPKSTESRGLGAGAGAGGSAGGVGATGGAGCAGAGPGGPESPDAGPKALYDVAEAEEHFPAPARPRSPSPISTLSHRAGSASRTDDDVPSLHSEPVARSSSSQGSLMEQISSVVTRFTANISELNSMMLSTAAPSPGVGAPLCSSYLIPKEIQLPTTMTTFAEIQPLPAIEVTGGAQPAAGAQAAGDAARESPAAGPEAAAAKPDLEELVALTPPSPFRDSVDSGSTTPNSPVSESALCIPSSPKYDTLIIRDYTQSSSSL

Turning to `CC1(CNC(=O)c2ccc(C#Cc3cccc(F)c3)cn2)COC1`, the Efficacy in data set [1] was found to be 60.4%. Besides, the fold change (FC) in data set [2] is 3.3. Also, in [3], the half-maximal effective concentration (EC50) came to 0.0107 µM.

In the case of `Cc1cc(C#Cc2cccc(F)c2)cnc1C(=O)N[C@H](C)C(C)(C)O`, in data set [1], the Efficacy worked out at 66.4%. In addition, the fold change (FC) in data set [2] was determined as 2.3. For the same molecule, the EC50 in data set [3] was 0.105 µM.

Take `O=C(N[C@H]1C[C@H](O)C1)c1ccc(C#Cc2cccc(F)c2)cn1`: the EC50 in [4] turned out to be 0.017 µM.

In data set [5], `O=C1c2ccc(F)cc2CCC2CC[C@@H](c3noc(-c4ccc(F)cn4)n3)CN12` (some centres undefined) had a fold change (FC) of 6.

Consider `C[C@@H](NC(=O)c1cnc(C#Cc2cccc(F)c2)nc1)C(C)(C)O`, for which the Efficacy in data set [1] amounted to 68.7%. The fold change (FC) in [2] is 4. In addition, the EC50 in data set [3] worked out at 0.122 µM.

`O=C(c1ccc(C#Cc2cccc(F)c2)nc1)N1CCC(O)CC1`: the EC50 in data set [4] was found to be 0.2 µM.

Turning to `C[C@@H](NC(=O)c1ccc(C#Cc2ccccn2)cn1)C(C)(C)F`, the Efficacy in data set [1] amounted to 54.9%. Also, in [2], the fold change (FC) worked out at 1.5. Besides, in [3], the concentration giving a half-maximal response (EC50) worked out at 0.0222 µM.

For the molecule `C[C@@H]1CC[C@H](c2noc(-c3ccc(F)cn3)n2)CN1C(=O)c1ccccc1`, the fold change (FC) in data set [5] came to 11.

Regarding `C[C@@H](NC(=O)c1ccc(C#Cc2cccc(F)c2)cn1)C(C)(C)O`, the fraction unbound in data set [6] is 0.028; in data set [9], 0.027. Besides, the Emax in data set [7] came to 37.1%. Besides, in data set [8], the Activity entry is listed as “Not Active”. Also, the Efficacy in [1] stood at 63.5%. The results for the concentration giving a half-maximal response (EC50) in data set [10], in data set [4] and in data set [3] were 0.904 µM, 0.0015 µM and 0.0049 µM, respectively.

One may read the EC50 as the concentration giving half of the maximal effect. For orientation: fraction unbound means free concentration divided by total concentration.
